Measured values: ChEMBL document CHEMBL3862011, “Neuroprotective effects of benzyloxy substituted small molecule monoamine oxidase B inhibitors in Parkinson's disease” (Bioorg Med Chem, 2016)
The source made the active and inactive calls. No cut-off for these calls is given here.

How the values were obtained:
PC-12 [1] = experiment: Neuroprotective activity against 6-OHDA-induced apoptosis in rat PC12 cells assessed as early apoptotic cells at 5 uM after 24 hrs by 7-AAD/annexin V APC staining-based flow cytometric method (reference value: 42.1%); type: functional
PC-12 [2] = experiment: Neuroprotective activity against rotenone-induced apoptosis in rat PC12 cells assessed as decrease in nuclear condensation at 20 uM after 24 hrs by Hoechst 33258 staining-based fluorescent inverted microscopic method; type: functional, cell-based
Procedure, shortened: (§1)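 PC12 cells exposed to 6-OHDA or rotenone with test treatment were stained with Hoechst 33258 for 30 min, mounted on glass slides under cover slips, and examined by fluorescent inverted microscopy.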

PC-12 [3] = experiment: Neuroprotective activity against rotenone-induced apoptosis in rat PC12 cells assessed as early apoptotic cells at 20 uM after 24 hrs by 7-AAD/annexin V APC staining-based flow cytometric method (reference value: 2.2%); type: functional
PC-12 [4] = experiment: Neuroprotective activity against 6-OHDA-induced apoptosis in rat PC12 cells assessed as necrotic cells at 40 uM after 24 hrs by 7-AAD/annexin V APC staining-based flow cytometric method (reference value: 0.6%); type: functional
PC-12 [5] = experiment: Neuroprotective activity against rotenone-induced apoptosis in rat PC12 cells assessed as viable cells at 20 uM after 24 hrs by 7-AAD/annexin V APC staining-based flow cytometric method (reference value: 39.3%); type: functional; conditions: PC-12, 24 h, read-out: Activity
PC-12 [6] = experiment: Neuroprotective activity against 6-OHDA-induced apoptosis in rat PC12 cells assessed as necrotic cells at 20 uM after 24 hrs by 7-AAD/annexin V APC staining-based flow cytometric method (reference value: 0.6%); type: functional
[7] = Neuroprotective activity against 6-OHDA-induced toxicity in rat PC12 cells assessed as cell survival at 20 uM preincubated for 24 hrs followed by 6-OHDA addition measured after 24 hrs by MTT assay relative to control; type: functional; conditions: PC-12, read-out: Survival
Procedure, shortened: (§2)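 PC12 cells seeded 5×10^3/well, after 24 h given compound at 20 μM for 24 h at 37 °C, then exposed to 6-OHDA (40 μM) or rotenone (1 μM) for 24 h. […] Mean ± SEM of three independent experiments.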

Mus musculus [8] = experiment: Acute toxicity in Kunming mouse assessed as reduction in body weight at 2000 mg/kg measured for 14 days; type: organism-based; conditions: in vivo, 336 h
Procedure, shortened: (§3)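 Kunming mice (20 ± 2 g), 10 per group, vehicle control group; fasted overnight, single oral dose in 0.5% CMC-Na suspension. Observed continuously for 4 h, intermittently to 24 h, then occasionally to day 14 for behaviour, mortality, food and water intake and body weight; sacrificed under ether on day 14.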

PC-12 [9] = experiment: Neuroprotective activity against 6-OHDA-induced apoptosis in rat PC12 cells assessed as viable cells at 20 uM after 24 hrs by 7-AAD/annexin V APC staining-based flow cytometric method (reference value: […]); type: functional; conditions: PC-12, 24 h, read-out: Activity
PC-12 [10] = experiment: Neuroprotective activity against rotenone-induced reactive oxygen species accumulation in rat PC12 cells after 24 hrs by DCFH-DA probe-based flow cytometric method; type: functional, cell-based
Procedure, shortened: (§4)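 PC12 cells were seeded at 2×10^5 cells/well in six-well plates and cultured with or without various concentrations of test samples for 24 h. After washing, they were loaded with DCFH-DA for 30 min at 37 °C in the dark, washed and harvested. DCF fluorescence read by flow cytometry (ex 488/em 525 nm), reported as mean fluorescence intensity.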

PC-12 [11] = experiment: Neuroprotective activity against rotenone-induced apoptosis in rat PC12 cells assessed as necrotic cells at 40 uM after 24 hrs by 7-AAD/annexin V APC staining-based flow cytometric method (reference value: 48.6%); type: functional
PC-12 [12] = experiment: Neuroprotective activity against 6-OHDA-induced apoptosis in rat PC12 cells assessed as viable cells at 5 uM after 24 hrs by 7-AAD/annexin V APC staining-based flow cytometric method (reference value: […]); type: functional; conditions: PC-12, 24 h, read-out: Activity
PC-12 [13] = experiment: Neuroprotective activity against rotenone-induced apoptosis in rat PC12 cells assessed as necrotic cells at 20 uM after 24 hrs by 7-AAD/annexin V APC staining-based flow cytometric method (reference value: 48.6%); type: functional
[14] = Neuroprotective activity against rotenone-induced toxicity in rat PC12 cells assessed as cell survival at 20 uM preincubated for 24 hrs followed by rotenone addition measured after 24 hrs by MTT assay relative to control; type: functional; conditions: PC-12, read-out: Survival; procedure, shortened: as §2
Mus musculus [15] = experiment: Acute toxicity in Kunming mouse assessed as abnormal changes in food consumption at 2000 mg/kg measured for 14 days; type: organism-based; conditions: in vivo, 336 h; procedure, shortened: as §3
PC-12 [16] = experiment: Neuroprotective activity against 6-OHDA-induced apoptosis in rat PC12 cells assessed as viable cells at 40 uM after 24 hrs by 7-AAD/annexin V APC staining-based flow cytometric method (reference value: […]); type: functional; conditions: PC-12, 24 h, read-out: Activity
PC-12 [17] = experiment: Neuroprotective activity against rotenone-induced apoptosis in rat PC12 cells assessed as early apoptotic cells at 5 uM after 24 hrs by 7-AAD/annexin V APC staining-based flow cytometric method (reference value: 2.2%); type: functional
PC-12 [18] = experiment: Neuroprotective activity against 6-OHDA-induced apoptosis in rat PC12 cells assessed as late apoptotic cells at 10 uM after 24 hrs by 7-AAD/annexin V APC staining-based flow cytometric method (reference value: 4.4%); type: functional
PC-12 [19] = experiment: Neuroprotective activity against rotenone-induced toxicity in rat PC12 cells assessed as increase in cell viability after 24 hrs by phase-contrast microscopic method; type: functional, cell-based
Procedure, shortened: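 PC12 cells were exposed to 5-40 μM test compound together with 40 μM 6-OHDA or 1 μM rotenone for 24 h. Viability was judged from phase-contrast images against untreated controls.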

Mus musculus [20] = experiment: Acute toxicity in Kunming mouse assessed as abnormal changes in water consumption at 2000 mg/kg measured for 14 days; type: organism-based; conditions: in vivo, 336 h; procedure, shortened: as §3
[21] = Cytotoxicity against rat PC12 cells assessed as cell survival at 20 uM after 72 hrs by MTT assay relative to control; type: toxicity, PC-12; conditions: read-out: Survival
PC-12 [22] = experiment: Neuroprotective activity against 6-OHDA-induced apoptosis in rat PC12 cells assessed as decrease in nuclear fragmentation at 20 uM after 24 hrs by Hoechst 33258 staining-based fluorescent inverted microscopic method; type: functional, cell-based; procedure, shortened: as §1
PC-12 [23] = experiment: Neuroprotective activity against rotenone-induced apoptosis in rat PC12 cells assessed as late apoptotic cells at 40 uM after 24 hrs by 7-AAD/annexin V APC staining-based flow cytometric method (reference value: 9.9%); type: functional
PC-12 [24] = experiment: Neuroprotective activity against 6-OHDA-induced apoptosis in rat PC12 cells assessed as late apoptotic cells at 20 uM after 24 hrs by 7-AAD/annexin V APC staining-based flow cytometric method (reference value: 4.4%); type: functional
PC-12 [25] = experiment: Neuroprotective activity against rotenone-induced apoptosis in rat PC12 cells assessed as necrotic cells at 10 uM after 24 hrs by 7-AAD/annexin V APC staining-based flow cytometric method (reference value: 48.6%); type: functional
PC-12 [26] = experiment: Neuroprotective activity against 6-OHDA-induced apoptosis in rat PC12 cells assessed as viable cells at 10 uM after 24 hrs by 7-AAD/annexin V APC staining-based flow cytometric method (reference value: […]); type: functional; conditions: PC-12, 24 h, read-out: Activity
[27] = Cytotoxicity against rat PC12 cells assessed as cell survival at 100 uM after 24 hrs by MTT assay relative to control; type: toxicity, PC-12; conditions: read-out: Survival
PC-12 [28] = experiment: Neuroprotective activity against 6-OHDA-induced reactive oxygen species accumulation in rat PC12 cells after 24 hrs by DCFH-DA probe-based flow cytometric method; type: functional, cell-based; procedure, shortened: as §4

O=C1CCOc2cc(OCc3ccc(F)cc3)ccc21
Activity (PC-12 [1]): 25.1% | Activity (PC-12 [2]): Active | Activity (PC-12 [3]): 2.5% | Activity (PC-12 [4]): 1.9% | viability at 20 µM (PC-12 [5]): 57.8% | Activity (PC-12 [6]): 1.1% | viability at 20 µM [7]: 134% | Activity (Mus musculus [8]): Non-Toxic | viability at 20 µM (PC-12 [9]): 87.8% | Activity (PC-12 [10]): Dose-dependent effect | Activity (PC-12 [11]): 25.8% | viability at 5 µM (PC-12 [12]): 69.3% | Activity (PC-12 [13]): 30.2% | viability at 20 µM [14]: 126% | Activity (Mus musculus [15]): Non-Toxic | viability at 40 µM (PC-12 [16]): 90.8% | Activity (PC-12 [17]): 3.3% | Activity (PC-12 [18]): 3.3% | Activity (PC-12 [19]): Dose-dependent effect | Activity (Mus musculus [20]): Non-Toxic | viability at 72 h, 20 µM [21]: 94.5% | Activity (PC-12 [22]): Active | Activity (PC-12 [23]): 9.2% | Activity (PC-12 [24]): 0.3% | Activity (PC-12 [25]): 30.8% | viability at 10 µM (PC-12 [26]): 70.7% | viability at 24 h, 100 µM [27]: 93.1% | Activity (PC-12 [28]): Dose-dependent effect
